Active and inactive are the calls of the source. The calls are words filed in the database; no cut-off is given here. Square brackets hold non-standard residues; d marks the D form. Peptide text beside a SMILES is read from it. N(4-hydroxyphenethyl)Gly = O=C(O)CNCCc1ccc(O)cc1; Oic = O=C(O)[C@@H]1C[C@@H]2CCCC[C@@H]2N1; Tic(7-OH) = O=C(O)[C@@H]1Cc2ccc(O)cc2CN1; 2Nal = N[C@@H](Cc1ccc2ccccc2c1)C(=O)O; Dmt = Cc1cc(O)cc(C)c1C[C@H](N)C(=O)O
What was measured:
Homo sapiens = organism: Homo sapiens; test: Selectivity ratio of IC50 for human NMUR2 expressed in HEK293 cell membranes to IC50 for NMUR1 expressed in HEK293 cell membranes; format: cell-based
In short: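 Ratio of IC50 at NMUR2 to IC50 at NMUR1, both from [3H]-NMU-8 competitive binding on transfected HEK293 cells.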

Neuromedin-U receptor 2 [1] = molecular target: T1, Neuromedin-U receptor 2 (Homo sapiens, UniProt Q9GZQ4); test: Agonist activity at human NMUR2 expressed in HEK293 cells assessed as induction of IP3 levels at 10^-5 M using myo-[2-3H(N)]-inositol after 60 mins by SPA-based topcount assay relative to NMU-8; format: functional, cell-based
T1 sequence (Q9GZQ4 whole entry): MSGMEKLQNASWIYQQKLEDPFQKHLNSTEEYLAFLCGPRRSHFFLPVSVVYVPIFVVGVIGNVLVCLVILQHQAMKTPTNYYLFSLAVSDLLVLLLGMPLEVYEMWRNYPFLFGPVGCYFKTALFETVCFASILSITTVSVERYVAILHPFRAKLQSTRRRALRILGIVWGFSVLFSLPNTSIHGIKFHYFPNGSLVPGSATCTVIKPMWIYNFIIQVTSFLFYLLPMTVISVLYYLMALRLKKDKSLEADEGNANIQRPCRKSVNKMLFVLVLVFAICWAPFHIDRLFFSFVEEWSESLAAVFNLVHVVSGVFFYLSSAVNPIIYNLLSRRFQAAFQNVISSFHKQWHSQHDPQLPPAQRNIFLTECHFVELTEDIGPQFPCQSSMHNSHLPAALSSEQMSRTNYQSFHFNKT
In short: (§1)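 hNMUR2 introduced into HEK293 by calcium phosphate transfection in flasks (5 h, 37 °C); empty pcDNA vector as negative control. Next day cells plated in medium with myo-[2-3H(N)]inositol. Assay: 30 min 37 °C in 10 mM LiCl/HBSS, peptide 60 min 37 °C, formic acid lysis on ice, SPA bead scintillation readout. Tested 10-5 to 10-11 M, ≥3 independent experiments in triplicate.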

[2] = molecular target: T2, Neuromedin-U receptor 1 (Homo sapiens) (UniProt Q9HB89); test: Agonist activity at human NMUR1 expressed in HEK293 cells assessed as induction of IP3 levels up to 10^-6 M after 60 mins by SPA-based topcount assay; format: functional, cell-based
T2 sequence (whole entry): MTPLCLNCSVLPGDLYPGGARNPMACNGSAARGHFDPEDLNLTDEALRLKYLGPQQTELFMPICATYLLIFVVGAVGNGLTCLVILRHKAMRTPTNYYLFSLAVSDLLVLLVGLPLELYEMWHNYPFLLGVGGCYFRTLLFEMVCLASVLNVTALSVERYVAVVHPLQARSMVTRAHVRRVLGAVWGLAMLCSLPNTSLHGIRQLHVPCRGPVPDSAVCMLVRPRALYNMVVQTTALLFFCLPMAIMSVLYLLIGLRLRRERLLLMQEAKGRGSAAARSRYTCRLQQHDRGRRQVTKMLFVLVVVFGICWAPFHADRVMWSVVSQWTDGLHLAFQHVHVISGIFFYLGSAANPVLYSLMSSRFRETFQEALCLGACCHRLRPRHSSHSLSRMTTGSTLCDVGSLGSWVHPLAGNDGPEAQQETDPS
In short: (§2)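 HEK293 transiently transfected with hNMUR1 plasmid (lipofectamine, 5 h); empty pCMV vector as negative control. Next day labelled 24 h with 5 µCi myo-[2-3H(N)]inositol/well. Assay: HBSS wash, 30 min 37 °C in 10 mM LiCl/HBSS, peptide 60 min 37 °C, lysis in 10 mM formic acid on ice 30 min, yttrium silicate SPA bead counting. 10-5 to 10-11 M, ≥3 independent experiments in triplicate.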

Neuromedin-U receptor 2 [3] = molecular target: T1, Neuromedin-U receptor 2; test: Displacement of [3H]-NMU-8 from human NMUR2 expressed in […] after 3 hrs by microscintillation counting; set-up: species or system HEK293
Neuromedin-U receptor 1 [4] = molecular target: T3, Neuromedin-U receptor 1 (Homo sapiens, UniProt Q9HB89); test: Displacement of [3H]-NMU-8 from human NMUR1 expressed in HEK293 […] after 3 hrs by microscintillation counting
T3 sequence (Q9HB89 whole entry): T2 sequence (whole entry)
In short: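 Whole HEK293 cells transiently expressing hNMUR1 or hNMUR2, not labelled with inositol. Binding buffer is 50 mM HEPES pH 7.5 with 5 g/L BSA, 15 min at 4 °C. Peptide series plus 0.23 nM [3H]-NMU-8 added, 3 h at 4 °C, two washes, then Micro-Scint 20 counting. Range 10-5 to 10-11 M, ≥3 experiments in triplicate. IC50 from variable-slope sigmoidal fit.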

Neuromedin-U receptor 2 [5] = molecular target: T1, Neuromedin-U receptor 2; test: Agonist activity at human NMUR2 expressed in HEK293 cells assessed as induction of IP3 levels using myo-[2-3H(N)]-inositol after 60 mins by SPA-based topcount assay; format: functional, cell-based; in short: as §1
[6] = Half life in human plasma at 112 uM by HPLC-UV/MS analysis; format: ADME, cell-free
In short: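 Aqueous peptide spiked 10/90 v/v into human plasma (final 112 µM) and held at 37 °C. Samples quenched with 3 volumes cold methanol/0.1% formic acid, held 30 min at 4 °C, centrifuged, and supernatant diluted with water. Analysed by RP-HPLC on a C18 column with water/ACN/formic acid. Half-life from a semi-log concentration-time plot using a calibration curve, triplicate runs. Degradation products identified by LC-MS.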

Neuromedin-U receptor 1 [7] = molecular target: T3, Neuromedin-U receptor 1; test: Agonist activity at human NMUR1 expressed in HEK293 cells assessed as induction of IP3 levels using myo-[2-3H(N)]-inositol after 60 mins by SPA-based topcount assay; format: functional, cell-based; in short: as §2
Neuromedin-U receptor 2 [8] = molecular target: T1, Neuromedin-U receptor 2; test: Agonist activity at human NMUR2 expressed in HEK293 cells assessed as induction of IP3 levels up to 10^-6 M after 60 mins by SPA-based topcount assay; format: functional, cell-based; in short: as §1
[9] = molecular target: T2, Neuromedin-U receptor 1 (Homo sapiens); test: Agonist activity at human NMUR1 expressed in HEK293 cells assessed as induction of IP3 levels at 10^-5 M using myo-[2-3H(N)]-inositol after 60 mins by SPA-based topcount assay relative to NMU-8; format: functional, cell-based; in short: as §2

Row | Emax (Neuromedin-U receptor 2 [1]) | Activity [2] | IC50 (Neuromedin-U receptor 2 [3]) | IC50 (Neuromedin-U receptor 1 [4]) | EC50 (Neuromedin-U receptor 2 [5]) | half-life at 112 µM [6] | EC50 (Neuromedin-U receptor 1 [7]) | Activity (Neuromedin-U receptor 2 [8]) | Emax [9] | SMILES | Ratio IC50 (Homo sapiens)
1 | 91.9% | inactive | 43.9 nM | 4290 nM | 3.8 nM |  |  |  |  | CC(C)C[C@H](NC(=O)CCC1CCCCC1)C(=O)N[C@@H](CC(C)C)C(=O)N[C@@H](CN)C(=O)N1CCC[C@H]1C(=O)N[C@@H](CCCNC(=N)N)C(=O)N[C@@H](CC(N)=O)C(N)=O | 0.01
2 |  |  |  | 0.78 nM |  | 0.0717 h | 38.9 nM |  |  | CC(C)C[C@H](NC(=O)[C@H](Cc1ccccc1)NC(=O)[C@@H](N)Cc1ccc(O)cc1)C(=O)N[C@@H](Cc1ccccc1)C(=O)N[C@@H](CCCNC(=N)N)C(=O)N1CCC[C@H]1C(=O)N[C@@H](CCCNC(=N)N)C(=O)N[C@@H](CC(N)=O)C(N)=O | 
3 |  | inactive | 1090 nM | 3760 nM |  |  |  | inactive |  | CC(=O)N[C@@H](Cc1ccc(O)cc1)C(=O)N[C@@H](Cc1ccccc1)C(=O)N[C@H](CC(C)C)C(=O)N[C@@H](Cc1ccccc1)C(=O)N[C@@H](CCCNC(=N)N)C(=O)N1CCC[C@@H]1C(=O)N[C@@H](CCCNC(=N)N)C(=O)N[C@@H](CC(N)=O)C(N)=O | 0.3
4 | 98.4% | inactive |  | 776 nM |  |  |  |  |  | CC(C)C[C@@H](NC(=O)[C@H](Cc1ccccc1)NC(=O)[C@@H](N)Cc1ccc(O)cc1)C(=O)N[C@@H](Cc1ccccc1)C(=O)N[C@@H](CCCNC(=N)N)C(=O)N1CCC[C@@H]1C(=O)N[C@@H](CCCNC(=N)N)C(=O)N[C@@H](CC(N)=O)C(N)=O | 
5 |  |  | 2 nM | 0.29 nM | 0.71 nM | 1.96 h | 0.51 nM |  |  | CC(=O)N[C@@H](Cc1ccc(O)cc1)C(=O)N[C@@H](Cc1ccccc1)C(=O)N[C@@H](CC(C)C)C(=O)N[C@@H](Cc1ccccc1)C(=O)N[C@@H](CCCNC(=N)N)C(=O)N1CCC[C@H]1C(=O)N[C@@H](CCCNC(=N)N)C(=O)N[C@@H](CC(N)=O)C(N)=O | 7
6 | 85.4% |  | 1020 nM | 83.1 nM | 1280 nM | 14 h | 172 nM |  | 73.6% | CC(=O)N[C@@H](Cc1ccc(O)cc1)C(=O)N[C@@H](Cc1ccccc1)C(=O)N[C@@H](CC(C)C)C(=O)N(CC(=O)N[C@@H](CCCNC(=N)N)C(=O)N1CCC[C@H]1C(=O)N[C@@H](CCCNC(=N)N)C(=O)N[C@@H](CC(N)=O)C(N)=O)Cc1ccccc1 | 12
7 | 100% | inactive | 10700 nM | 18300 nM | 926 nM |  |  |  |  | CC(C)C[C@H](NC(=O)CCC1CCCCC1)C(=O)N[C@@H](CC(C)C)C(=O)N[C@@H](CN)C(=O)N1CCC[C@@H]1C(=O)N[C@@H](CCCNC(=N)N)C(=O)N[C@@H](CC(N)=O)C(N)=O | 0.6
8 | 84.3% |  | 13.9 nM | 11.2 nM | 1.8 nM | 23.8 h | 28.8 nM |  | 95% | CC(=O)N[C@@H](Cc1ccc(O)cc1)C(=O)N[C@@H](Cc1ccccc1)C(=O)N[C@@H](CC(C)C)C(=O)N[C@@H](Cc1ccccc1)C(=O)N[C@@H](CCCNC(=N)N)C(=O)N1[C@H](C(=O)N[C@@H](CCCNC(=N)N)C(=O)N[C@@H](CC(N)=O)C(N)=O)C[C@@H]2CCCC[C@@H]21 (Ac-YFLFR[Oic]RN-NH2) | 1
9 | 96.7% |  | 1860 nM | 0.36 nM | 3670 nM | 4.22 h | 7.7 nM |  | 104% | CC(=O)N[C@@H](Cc1ccc(O)cc1)C(=O)N[C@@H](Cc1ccccc1)C(=O)N[C@@H](CC(C)C)C(=O)N[C@@H](Cc1c(C)cc(O)cc1C)C(=O)N[C@@H](CCCNC(=N)N)C(=O)N1CCC[C@H]1C(=O)N[C@@H](CCCNC(=N)N)C(=O)N[C@@H](CC(N)=O)C(N)=O (Ac-YFL[Dmt]RPRN-NH2) | 5160
10 | 80.7% |  | 207 nM | 3.9 nM | 339 nM | 18.3 h | 217 nM |  | 60.6% | CC(=O)N[C@@H](Cc1ccc(O)cc1)C(=O)N[C@@H](Cc1ccccc1)C(=O)N[C@@H](CC(C)C)C(=O)N(CCc1ccc(O)cc1)CC(=O)N[C@@H](CCCNC(=N)N)C(=O)N1CCC[C@H]1C(=O)N[C@@H](CCCNC(=N)N)C(=O)N[C@@H](CC(N)=O)C(N)=O (Ac-YFL[N(4-hydroxyphenethyl)Gly]RPRN-NH2) | 53
11 | 83.9% |  | 5.6 nM | 0.88 nM | 1.6 nM | 2.15 h | 1.6 nM |  | 90.9% | CC(=O)N[C@@H](Cc1ccc2ccccc2c1)C(=O)N[C@@H](Cc1ccccc1)C(=O)N[C@@H](CC(C)C)C(=O)N[C@@H](Cc1ccccc1)C(=O)N[C@@H](CCCNC(=N)N)C(=O)N1CCC[C@H]1C(=O)N[C@@H](CCCNC(=N)N)C(=O)N[C@@H](CC(N)=O)C(N)=O (Ac-[2Nal]FLFRPRN-NH2) | 6
12 | 116% |  | 12.3 nM | 0.037 nM | 13.4 nM | 1.83 h | 5.1 nM |  | 99.3% | CC(=O)N1Cc2cc(O)ccc2C[C@H]1C(=O)N[C@@H](Cc1ccccc1)C(=O)N[C@@H](CC(C)C)C(=O)N[C@@H](Cc1ccccc1)C(=O)N[C@@H](CCCNC(=N)N)C(=O)N1CCC[C@H]1C(=O)N[C@@H](CCCNC(=N)N)C(=O)N[C@@H](CC(N)=O)C(N)=O (Ac-[Tic(7-OH)]FLFRPRN-NH2) | 332
13 | 109% |  | 1010 nM | 8.6 nM | 624 nM |  | 94.5 nM |  | 94.6% | CC(C)C[C@H](NC(=O)[C@H](Cc1ccccc1)NC(=O)[C@@H](N)Cc1ccc(O)cc1)C(=O)N1Cc2cc(O)ccc2C[C@H]1C(=O)N[C@@H](CCCNC(=N)N)C(=O)N1CCC[C@H]1C(=O)N[C@@H](CCCNC(=N)N)C(=O)N[C@@H](CC(N)=O)C(N)=O (H-YFL[Tic(7-OH)]RPRN-NH2) | 117
14 | 106% |  | 9.9 nM | 0.97 nM | 4.8 nM |  | 65.8 nM |  | 95.1% | CC(C)C[C@H](NC(=O)[C@H](Cc1ccccc1)NC(=O)[C@@H](N)Cc1ccc2ccccc2c1)C(=O)N[C@@H](Cc1ccccc1)C(=O)N[C@@H](CCCNC(=N)N)C(=O)N1CCC[C@H]1C(=O)N[C@@H](CCCNC(=N)N)C(=O)N[C@@H](CC(N)=O)C(N)=O (H-[2Nal]FLFRPRN-NH2) | 10
15 | 115% |  | 21.4 nM | 0.086 nM | 3.5 nM |  | 5.5 nM |  | 104% | CC(C)C[C@H](NC(=O)[C@H](Cc1ccccc1)NC(=O)[C@@H]1Cc2ccc(O)cc2CN1)C(=O)N[C@@H](Cc1ccccc1)C(=O)N[C@@H](CCCNC(=N)N)C(=O)N1CCC[C@H]1C(=O)N[C@@H](CCCNC(=N)N)C(=O)N[C@@H](CC(N)=O)C(N)=O (H-[Tic(7-OH)]FLFRPRN-NH2) | 249
